Here are results for five compounds from ChEMBL document CHEMBL4251710, “Antibacterial Muraymycins from Mutant Strains of Streptomyces sp. NRRL 30471” (J Nat Prod, 2018).

Assay [1] concerns the target T1, Phospho-N-acetylmuramoyl-pentapeptide-transferase (Staphylococcus aureus, UniProt P0C1R8).
T1 sequence (P0C1R8 whole entry): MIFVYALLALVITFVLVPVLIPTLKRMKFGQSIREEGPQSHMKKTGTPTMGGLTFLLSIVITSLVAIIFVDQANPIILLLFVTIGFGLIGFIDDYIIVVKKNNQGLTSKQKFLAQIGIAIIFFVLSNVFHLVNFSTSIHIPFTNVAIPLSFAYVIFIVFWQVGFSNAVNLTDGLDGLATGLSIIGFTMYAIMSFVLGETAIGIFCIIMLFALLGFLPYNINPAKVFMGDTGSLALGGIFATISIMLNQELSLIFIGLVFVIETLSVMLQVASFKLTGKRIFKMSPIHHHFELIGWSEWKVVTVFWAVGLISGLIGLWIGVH
Nature of the assay: Inhibition of Staphylococcus aureus MraY expressed in Escherichia coli membrane using Park's nucleotide as substrate pretreated for 30 mins followed by substrate addition measured up to 2 mins by fluorescence assay. It is filed as cell membranes.

Assay [2] has as its system Staphylococcus aureus. Nature of the assay: Antimicrobial activity against Staphylococcus aureus subsp. aureus str. Newman after 16 hrs by resazurin dye based assay. It is filed as functional. Put shortly: (§1)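 Overnight cultures (16 h, 37 °C) were diluted 1000-fold, grown to OD600 0.4, then diluted 1000-fold again. Cells were exposed to serially diluted compound from a top final concentration of 256 or 32 μg/mL, against a 1% DMSO or water control. Plates were incubated 16 h at 37 °C, read at OD600 normalised to control, then given resazurin for 3 h. The MIC was the lowest concentration inhibiting growth.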

In assay [3] the test system is Escherichia coli. Kind of assay: Antimicrobial activity against tolC deficient Escherichia coli JW5503 after 16 hrs by resazurin dye based assay. It counts as functional. As to conditions: JW5503, 16 h. Put shortly:
as §1

In assay [4] the test system is Escherichia coli. Nature of the assay: Antimicrobial activity against Escherichia coli BL21(DE3) after 16 hrs by resazurin dye based assay. It is filed as functional. Put shortly: as §1
A general note: Resazurin is reduced to fluorescent resorufin, in cell work by metabolically active cells.

Assay [5] addresses T2, Phospho-N-acetylmuramoyl-pentapeptide-transferase (Aquifex aeolicus (strain VF5), UniProt O66465).
T2 sequence (O66465 whole entry): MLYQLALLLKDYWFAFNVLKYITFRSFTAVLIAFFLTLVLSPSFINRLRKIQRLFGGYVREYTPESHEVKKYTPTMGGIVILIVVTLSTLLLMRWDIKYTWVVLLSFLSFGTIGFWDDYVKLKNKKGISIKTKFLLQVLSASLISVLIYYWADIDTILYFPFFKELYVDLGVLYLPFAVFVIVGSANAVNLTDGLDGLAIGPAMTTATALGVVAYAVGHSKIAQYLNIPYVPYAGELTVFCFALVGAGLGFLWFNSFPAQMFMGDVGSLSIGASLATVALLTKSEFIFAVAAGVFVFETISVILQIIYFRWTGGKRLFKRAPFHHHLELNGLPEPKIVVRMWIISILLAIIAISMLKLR
Nature of the assay: Inhibition of Aquifex aeolicus MraY expressed in Escherichia coli C41(DE3) using Park's nucleotide as substrate pretreated for 30 mins followed by substrate addition measured up to 2 mins by fluorescence assay. Put shortly: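 Purified His-MBP-tagged AaMraY was expressed in E. coli C41(DE3), extracted with DDM, purified on cobalt resin, protease-cleaved and gel-filtered in DM. The enzyme (1 μL at 0.1 mg/mL) was preincubated 30 min at room temperature with inhibitor, undecaprenyl phosphate, pH 7.5 Tris, KCl, MgCl2, 0.1% Triton X-100 and 0–5% DMSO. Dansylated Park's nucleotide was then added. Fluorescence (ex 355/em 520 nm) was followed, and the rate was taken from a linear fit over 0–2 min.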

For assay [6], the system named is Escherichia coli. Kind of assay: Antimicrobial activity against Escherichia coli harboring imp mutant. It counts as functional.
For assay [7], the system named is Staphylococcus aureus. Kind of assay: Antimicrobial activity against Staphylococcus aureus infected in mouse. It counts as functional.

Broadly, the pIC50 is the negative decadic logarithm of the IC50, by convention in mol/L. The term MIC denotes the lowest concentration found to suppress growth. Higher therefore signals a need for much substance. In general, ED50 refers to the midpoint of the dose-response relation. Low values mean an effect at a small dose, high ones a need for a large dose.

pIC50: −log10 of the molar value. Converted amounts (≈) assume the structure as drawn.

In the case of `CO[C@H]1[C@H](O[C@H]([C@H]2O[C@@H](n3ccc(=O)[nH]c3=O)[C@H](O)[C@@H]2O)[C@H](NCCCNC(=O)[C@@H](NC(=O)[C@@H](NC(=O)N[C@H](C(=O)O)C(C)C)[C@@H]2CCNC(=N)N2)[C@@H](OC(=O)CCCCCCCCCCCCC(C)C)C(C)C)C(=O)O)O[C@H](CN)[C@H]1O`, the pIC50 in assay [1] is 11.40. Further, the values for the minimum inhibitory concentration (MIC) against Staphylococcus aureus [2], against Escherichia coli [3] and against Escherichia coli [4] were 2 µg/mL (≈ 1.69 µM), 4 µg/mL (≈ 3.38 µM) and 64 µg/mL (≈ 54 µM), respectively.
On to `CO[C@H]1[C@H](O[C@H]([C@H]2O[C@@H](n3ccc(=O)[nH]c3=O)[C@H](O)[C@@H]2O)[C@H](NCCCNC(=O)[C@@H](NC(=O)[C@@H](NC(=O)N[C@H](C(=O)O)C(C)C)[C@@H]2CCNC(=N)N2)[C@@H](OC(=O)CCCCCCCCCCC(C)C)C(C)C)C(=O)O)O[C@H](CN)[C@H]1O`, for which the negative-log IC50 (pIC50) in assay [1] was 10.66; in assay [5] it was 9.49. Moreover, the minimal inhibitory concentration (MIC) with Staphylococcus aureus [2] stood at 6 µg/mL (≈ 5.19 µM); in the assay on Escherichia coli [3] it was 2 µg/mL (≈ 1.73 µM); against Escherichia coli [4], 32 µg/mL (≈ 27.7 µM).
Take `CO[C@H]1[C@H](O[C@H]([C@H]2O[C@@H](n3ccc(=O)[nH]c3=O)[C@H](O)[C@@H]2O)[C@H](NCCCNC(=O)[C@@H](NC(=O)[C@@H](NC(=O)N[C@H](C(=O)O)C(C)C)[C@@H]2CCNC(=N)N2)[C@@H](OC(=O)CCCCCCCCCCCCN(O)C(=N)N)C(C)C)C(=O)O)O[C@H](CN)[C@H]1O`: the minimum inhibitory concentration (MIC) against Escherichia coli [6] was under 0.03 µg/mL. This compound also registered an ED50 in the assay on Staphylococcus aureus [7] of 1.1 mg/kg.
With `CO[C@H]1[C@H](O[C@H]([C@H]2O[C@@H](n3ccc(=O)[nH]c3=O)[C@H](O)[C@@H]2O)[C@H](NCCCNC(=O)[C@@H](NC(=O)[C@@H](NC(=O)N[C@H](C(=O)O)C(C)C)[C@@H]2CCNC(=N)N2)[C@@H](O)C(C)C)C(=O)O)O[C@H](CNC(C)=O)[C@H]1O`, the pIC50 in assay [1] was 10.03; in assay [5], 8.74. Besides, the results for the MIC with Staphylococcus aureus [2], with Escherichia coli [3] and in the assay on Escherichia coli [4] were over 32 µg/mL, 16 µg/mL (≈ 16.2 µM) and 256 µg/mL (≈ 259 µM), respectively.
On the same counts, the results for `CO[C@H]1[C@H](O[C@H]([C@H]2O[C@@H](n3ccc(=O)[nH]c3=O)[C@H](O)[C@@H]2O)[C@H](NCCCNC(=O)[C@@H](NC(=O)[C@@H](NC(=O)N[C@H](C(=O)O)C(C)C)[C@@H]2CCNC(=N)N2)[C@@H](O)C(C)C)C(=O)O)O[C@H](CN)[C@H]1O` are 10.80, 9.46, over 32 µg/mL, 1 µg/mL (≈ 1.06 µM) and 8 µg/mL (≈ 8.46 µM).
